Calls of active or inactive are those of the source. The rule behind the calls is not given here.
What was measured:
[1] = target: RAC-beta serine/threonine-protein kinase (Homo sapiens, UniProt P31751); experiment: Inhibition of PKBbeta by radiometric filter binding assay
PC-3M = experiment: Inhibition of PC3M cells by SRB assay after 96 hrs; assay type: functional; conditions: Homo sapiens
[2] = target: cAMP-dependent protein kinase (PKA) (Homo sapiens, UniProt P22694+P17612+P22612); experiment: Inhibition of PKA by radiometric filter binding assay; assay type: protein assay
U-87 MG [3] = experiment: Decrease in pS6 protein levels in U87MG cells after 1 hr by Western blotting; assay type: functional, cell-based; conditions: Homo sapiens; U-87MG ATCC
Outline: (§1)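 U87MG glioblastoma cells were treated for 1 h across a titration of inhibitor concentrations. Phosphorylation states of PI3K-PKB-mTOR pathway components were then read out by Western blot with phospho-specific antibodies.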

U-87 MG [4] = experiment: Decrease in pGSK3-beta protein levels in U87MG cells after 1 hr by Western blotting; assay type: functional, cell-based; conditions: Homo sapiens; U-87MG ATCC; outline: as §1
Cytochrome P450 2C9 = Cytochrome P450 2C9 (Homo sapiens, UniProt P11712); experiment: Inhibition of CYP2C9; assay type: ADME
Cytochrome P450 2D6 = Cytochrome P450 2D6 (Homo sapiens, UniProt P10635); experiment: Inhibition of CYP2D6; assay type: ADME
Cytochrome P450 2C19 = Cytochrome P450 2C19 (Homo sapiens, UniProt P33261); experiment: Inhibition of CYP2C19; assay type: ADME
U-87 MG [5] = experiment: Inhibition of U87MG cells by SRB assay after 96 hrs; assay type: functional, U-87MG ATCC; conditions: Homo sapiens
[6] = target: T1, Serine/threonine-protein kinase AKT (Homo sapiens, UniProt P31751+Q9Y243+P31749); experiment: Inhibition of GSK3-beta phosphorylation in U87MG cells by ELISA; assay type: functional, cell-based; conditions: u-87mg atcc
HCT-116 = experiment: Inhibition of HCT116 cells by SRB assay after 96 hrs; assay type: functional; conditions: Homo sapiens, HCT-116, 96 h
[7] = target: T1, Serine/threonine-protein kinase AKT; experiment: Inhibition of GSK3-beta phosphorylation in PC3M cells after 1 hr by ELISA; assay type: functional, cell-based
U-87 MG [8] = experiment: Decrease in pFKHR protein levels in U87MG cells after 1 hr by Western blotting; assay type: functional, cell-based; conditions: Homo sapiens; U-87MG ATCC; outline: as §1
U-87 MG [9] = experiment: Increase in pSer473-PKB protein levels in U87MG cells after 1 hr by Western blotting; assay type: functional, cell-based; conditions: Homo sapiens; U-87MG ATCC; outline: as §1
Cytochrome P450 1A2 = target: T2, Cytochrome P450 1A2 (Homo sapiens, UniProt P05177); experiment: Inhibition of CYP1A2; assay type: ADME
T2 sequence (P05177 whole entry): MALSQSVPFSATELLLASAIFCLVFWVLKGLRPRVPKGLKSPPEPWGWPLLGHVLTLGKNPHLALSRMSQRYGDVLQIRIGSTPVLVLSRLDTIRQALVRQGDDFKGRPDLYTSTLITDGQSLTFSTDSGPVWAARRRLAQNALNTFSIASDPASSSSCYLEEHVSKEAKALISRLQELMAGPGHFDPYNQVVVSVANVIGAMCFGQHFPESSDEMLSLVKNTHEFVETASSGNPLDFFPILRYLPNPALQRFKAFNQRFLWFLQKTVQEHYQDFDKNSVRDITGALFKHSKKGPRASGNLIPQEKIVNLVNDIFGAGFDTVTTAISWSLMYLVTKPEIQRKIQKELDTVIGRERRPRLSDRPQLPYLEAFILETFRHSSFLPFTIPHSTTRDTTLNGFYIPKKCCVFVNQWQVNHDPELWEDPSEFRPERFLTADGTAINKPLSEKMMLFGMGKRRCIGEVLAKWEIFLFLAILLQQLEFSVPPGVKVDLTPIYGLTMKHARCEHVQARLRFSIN

Cytochrome P450 3A4 = Cytochrome P450 3A4 (Homo sapiens, UniProt P08684); experiment: Inhibition of CYP3A4; assay type: ADME
Chain of Cytochrome P450 3A4 (P08684 whole entry): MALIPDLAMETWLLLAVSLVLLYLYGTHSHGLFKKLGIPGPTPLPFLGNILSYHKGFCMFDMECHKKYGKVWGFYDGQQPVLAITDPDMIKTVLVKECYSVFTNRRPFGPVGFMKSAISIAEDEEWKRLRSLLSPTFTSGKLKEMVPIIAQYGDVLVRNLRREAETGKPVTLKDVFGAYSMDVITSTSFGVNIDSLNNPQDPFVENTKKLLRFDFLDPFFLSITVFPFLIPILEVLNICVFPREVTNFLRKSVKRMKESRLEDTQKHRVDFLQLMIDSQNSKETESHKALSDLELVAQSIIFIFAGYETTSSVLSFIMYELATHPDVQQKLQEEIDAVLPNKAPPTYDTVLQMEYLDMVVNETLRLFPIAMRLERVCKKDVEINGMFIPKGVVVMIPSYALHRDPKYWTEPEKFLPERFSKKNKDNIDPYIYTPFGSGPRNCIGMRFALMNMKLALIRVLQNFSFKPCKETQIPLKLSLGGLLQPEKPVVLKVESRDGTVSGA

Chain of RAC-beta serine/threonine-protein kinase (P31751 whole entry): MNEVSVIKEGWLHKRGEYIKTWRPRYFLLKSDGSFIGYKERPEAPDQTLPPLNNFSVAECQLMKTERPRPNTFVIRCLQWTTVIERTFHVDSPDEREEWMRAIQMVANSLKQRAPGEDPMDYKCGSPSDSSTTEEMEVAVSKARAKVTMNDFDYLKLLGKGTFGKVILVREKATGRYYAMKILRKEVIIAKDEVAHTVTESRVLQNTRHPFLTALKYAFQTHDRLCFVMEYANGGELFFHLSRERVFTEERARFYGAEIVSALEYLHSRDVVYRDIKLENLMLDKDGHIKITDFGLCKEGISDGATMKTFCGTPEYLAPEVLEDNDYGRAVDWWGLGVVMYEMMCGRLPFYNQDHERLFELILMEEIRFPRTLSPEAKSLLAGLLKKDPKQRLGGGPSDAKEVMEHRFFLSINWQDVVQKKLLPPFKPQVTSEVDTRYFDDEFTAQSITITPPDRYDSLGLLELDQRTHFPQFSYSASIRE
Chain of Cytochrome P450 2D6 (P10635 whole entry): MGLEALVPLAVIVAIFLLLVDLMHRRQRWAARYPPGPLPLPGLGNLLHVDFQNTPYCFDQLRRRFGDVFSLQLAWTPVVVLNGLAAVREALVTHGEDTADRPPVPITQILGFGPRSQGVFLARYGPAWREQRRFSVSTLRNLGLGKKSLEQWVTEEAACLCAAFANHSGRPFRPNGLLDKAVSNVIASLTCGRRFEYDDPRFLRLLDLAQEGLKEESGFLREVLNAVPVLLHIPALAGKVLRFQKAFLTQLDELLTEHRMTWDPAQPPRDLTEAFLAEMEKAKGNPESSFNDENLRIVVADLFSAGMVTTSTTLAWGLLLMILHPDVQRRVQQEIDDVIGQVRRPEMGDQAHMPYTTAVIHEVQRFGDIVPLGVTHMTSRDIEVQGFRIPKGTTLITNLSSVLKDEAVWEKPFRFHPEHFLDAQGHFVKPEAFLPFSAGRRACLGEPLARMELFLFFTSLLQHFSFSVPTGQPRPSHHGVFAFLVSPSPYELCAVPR
Chain of Cytochrome P450 2C19 (P33261 whole entry): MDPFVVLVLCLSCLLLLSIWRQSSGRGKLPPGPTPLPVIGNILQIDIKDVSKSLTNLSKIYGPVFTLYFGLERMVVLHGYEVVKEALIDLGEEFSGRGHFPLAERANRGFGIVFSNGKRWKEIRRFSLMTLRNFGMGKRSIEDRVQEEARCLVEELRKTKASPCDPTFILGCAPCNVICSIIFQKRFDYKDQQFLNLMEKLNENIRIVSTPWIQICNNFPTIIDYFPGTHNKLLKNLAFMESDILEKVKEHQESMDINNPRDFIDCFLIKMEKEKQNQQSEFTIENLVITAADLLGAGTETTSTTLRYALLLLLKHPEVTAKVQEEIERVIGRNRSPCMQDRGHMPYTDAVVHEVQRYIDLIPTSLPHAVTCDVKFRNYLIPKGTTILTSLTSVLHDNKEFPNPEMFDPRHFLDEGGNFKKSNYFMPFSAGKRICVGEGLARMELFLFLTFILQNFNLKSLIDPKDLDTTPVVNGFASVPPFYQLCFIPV
Chain of Cytochrome P450 2C9 (P11712 whole entry): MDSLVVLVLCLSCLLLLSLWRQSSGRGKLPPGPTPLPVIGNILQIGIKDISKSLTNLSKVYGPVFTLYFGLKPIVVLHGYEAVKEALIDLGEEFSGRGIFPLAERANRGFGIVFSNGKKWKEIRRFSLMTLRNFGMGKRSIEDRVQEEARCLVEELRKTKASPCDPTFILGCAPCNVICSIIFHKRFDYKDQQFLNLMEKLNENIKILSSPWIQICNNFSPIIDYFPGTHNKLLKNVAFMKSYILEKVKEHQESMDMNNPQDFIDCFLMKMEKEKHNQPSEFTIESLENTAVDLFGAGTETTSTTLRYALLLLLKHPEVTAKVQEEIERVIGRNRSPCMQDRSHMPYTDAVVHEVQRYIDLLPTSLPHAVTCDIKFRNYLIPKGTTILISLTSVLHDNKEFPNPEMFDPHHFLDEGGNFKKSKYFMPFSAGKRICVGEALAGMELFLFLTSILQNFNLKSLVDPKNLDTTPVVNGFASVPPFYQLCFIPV

IC50 [1]	GI50 (PC-3M)	IC50 [2]	SMILES	further results
0.43 µM	32 µM	0.61 µM	NC(Cc1ccccc1)c1ccc(-c2ncnc3[nH]cnc23)cc1 (centres undefined)	
0.01 µM	16 µM	0.015 µM	CNC(c1ccc(Cl)cc1)c1ccc(-c2ncnc3[nH]cnc23)cc1 (centres undefined)	
0.4 µM	32 µM		NC(c1ccccc1)c1ccc(-c2ncnc3[nH]cnc23)cc1 (centres undefined)	
6.9 µM	> 50 µM	5.2 µM	CNCc1ccc(-c2ncnc3[nH]cnc23)cc1	
1.6 µM	> 50 µM	5.5 µM	CNCc1cccc(-c2ncnc3[nH]cnc23)c1	
	4.5 µM	0.033 µM	Clc1ccc(C2(c3ccc(-c4ncnc5[nH]cnc45)cc3)CCNCC2)cc1	Activity (U-87 MG [3]): Active; Activity (U-87 MG [4]): Active; IC50 (Cytochrome P450 2C9): > 10 µM; IC50 (Cytochrome P450 2D6): > 10 µM; IC50 (Cytochrome P450 2C19): 1.6 µM; GI50 (U-87 MG [5]): 8.7 µM; IC50 [6]: 1.9 µM; GI50 (HCT-116): 5.7 µM; IC50 [7]: 6 µM; Activity (U-87 MG [8]): Active; Activity (U-87 MG [9]): Active; IC50 (Cytochrome P450 1A2): > 10 µM; IC50 (Cytochrome P450 3A4): 10 µM
0.009 µM	28 µM		NC(c1ccc(Cl)cc1)c1ccc(-c2ncnc3[nH]cnc23)cc1 (centres undefined)	

SMILES	IC50 [1]	GI50 (PC-3M)	IC50 [2]	further results
NCCc1ccc(-c2ncnc3[nH]cnc23)cc1	9.5 µM			
NCCc1cccc(-c2ncnc3[nH]cnc23)c1	3.2 µM	> 50 µM		

Reference: ChEMBL document CHEMBL1139878, “Rapid evolution of 6-phenylpurine inhibitors of protein kinase B through structure-based design” (J Med Chem, 2007)
